Screening data deposited in PubChem by several laboratories.
CTSL1 counter = cathepsin L1 inhibition, PFM18AAP counter-screen; recombinant F. hepatica cathepsin L1, Z-Leu-Arg-MCA fluorescence; inhibition, % at 5.96 µM; hit rate 0.49% among 300,000;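 active = inhibition above the mean of all tested compounds plus 3 SD, set per screening campaign, cut at about 17% in these data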
GAA850 FXN act = activators of GAA850 frataxin (FXN) promoter; HEK293 lucGAA850 FXN promoter luciferase reporter, 24 h; percent of 10 µM SAHA response; activation, % at 6 µM; hit rate 0.56% among 360,000; AID 540364;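 active = activation above the average of all compounds screened plus 3 SD, cutoff fixed separately per campaign, cut at about 7.5% in these data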
HDAC3 inh = human HDAC3 inhibition; O15379; recombinant HDAC3, fluorogenic peptide/trypsin coupled, fluorescence; inhibition, % at 8.3 µM; hit rate 0.15% among 320,000; AID 2718; in the data active = inhibition above about 26%, passing the limit was not always enough
M18AAP inhibitor = blocks P. falciparum M18 aspartyl aminopeptidase | recombinant PfM18AAP, H-Glu-NHMec fluorogenic cleavage | inhibition, % at 7.35 µM | hit rate 1.2% among 290,000;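 active = inhibition above the campaign mean inhibition over all tested compounds plus 3 SD, cut at about 28% in these data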
SENP1 FRET inh = blocks the human SENP1 SUMO protease catalytic domain; recombinant SENP1 catalytic domain, CyPet-SUMO1-YPet FRET cleavage; hit rate 0.21% among 360,000; Q9P0U3; inhibition, % at 10 µM;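 active = inhibition at least 30% at 10 µM, raw YFP signal under a set limit, fluorescence ratio 0.5 to 1.5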
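Test system: hSENP1 catalytic domain, recombinant; Amount: 20 pM final SENP1 enzyme; Medium: Tris pH 8 buffer plus EDTA, NaCl, BME, BSA, NP40, catalase; Schedule: 50 min enzyme reaction, room temperature, light-protected; Technique: FRET fluorescence in CFP and YFP emission channels; Controls: no-enzyme wells low, DMSO-plus-enzyme wells high control.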
AHR act = human AHR activation. P35869. AHR-responsive luciferase reporter cells, luminescence. activation, % at 5 µM. hit rate 2.5% among 320,000; in the data active = activation above about 47%
Target sequence (P35869 whole entry, looked up): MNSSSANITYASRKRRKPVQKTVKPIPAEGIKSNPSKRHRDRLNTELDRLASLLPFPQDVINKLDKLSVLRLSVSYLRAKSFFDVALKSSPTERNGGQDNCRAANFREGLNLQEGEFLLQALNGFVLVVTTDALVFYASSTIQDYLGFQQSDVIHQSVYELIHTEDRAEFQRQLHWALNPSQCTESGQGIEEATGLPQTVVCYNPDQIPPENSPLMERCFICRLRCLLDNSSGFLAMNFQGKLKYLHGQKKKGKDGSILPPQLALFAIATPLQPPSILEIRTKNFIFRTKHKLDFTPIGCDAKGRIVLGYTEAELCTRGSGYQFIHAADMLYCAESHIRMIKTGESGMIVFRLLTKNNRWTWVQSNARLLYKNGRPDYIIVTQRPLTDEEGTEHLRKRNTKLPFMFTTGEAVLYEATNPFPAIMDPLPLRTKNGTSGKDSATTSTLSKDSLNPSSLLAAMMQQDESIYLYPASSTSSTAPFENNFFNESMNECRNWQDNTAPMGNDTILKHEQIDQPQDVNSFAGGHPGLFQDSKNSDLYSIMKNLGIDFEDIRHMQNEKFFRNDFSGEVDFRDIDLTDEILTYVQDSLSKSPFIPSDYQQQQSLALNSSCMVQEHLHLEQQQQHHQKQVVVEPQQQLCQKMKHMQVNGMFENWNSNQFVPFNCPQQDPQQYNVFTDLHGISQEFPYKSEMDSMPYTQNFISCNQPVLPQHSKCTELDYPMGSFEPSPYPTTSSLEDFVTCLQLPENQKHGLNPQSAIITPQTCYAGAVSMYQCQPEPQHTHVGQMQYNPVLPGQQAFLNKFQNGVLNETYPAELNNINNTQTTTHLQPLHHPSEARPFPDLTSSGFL
AHR act cf = human AHR activation, confirmation. shares compounds with AHR act. human cells, AHR-responsive luciferase reporter, luminescence. activation, % at 9 µM. hit rate 87% among 2,300; in the data active = activation above about 49%;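 note: HepG2 hepatoma cells carrying a DRE-driven firefly luciferase reporter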
PXR act counter = activates human PXR in AHR activator counter-screen. shares compounds with AHR act. cell-based PXR reporter, luciferase luminescence. activation, % at 11.6 µM. hit rate 88% among 2,300. AID 434939; in the data active = activation above about 11%;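 note: human hepatoma DPX-2 cells expressing full-length human PXR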
Of the large screens only hits and unclear results are named; the others gave an inactive call (follow-up assays come after a bar, where shown). A selection: hits, their analogues and other compounds. The true share with any hit is near 4.2%.

CCCNC(=O)OC1CC2CC1[C@H]1CCCCN1C2=O (some centres undefined)	none (no result: CTSL1 counter, GAA850 FXN act, HDAC3 inh, M18AAP inhibitor, AHR act)
COc1cccc(-c2cnc3c(NC(C)=O)cc(-c4ccccc4OC)cn23)c1	none (no result: CTSL1 counter, HDAC3 inh, M18AAP inhibitor, AHR act)
Cn1/c(=N/NC(=O)c2cccc(OC(F)F)c2)sc2ccccc21	AHR act 118 | AHR act cf 110 | PXR act counter 119
COc1cc(C(=O)N/N=c2/sc3ccccc3n2C)cc(OC)c1OC	AHR act 170.6 | AHR act cf 81.6 | PXR act counter 55.6
O=C(CCNC(=O)N1CC(=O)Nc2ccccc21)NCc1cccc(C(F)(F)F)c1	none (no result: CTSL1 counter, HDAC3 inh, M18AAP inhibitor, AHR act)
CCCc1nn(C)c(C(=O)Nc2ccccc2)c1Cl	AHR act 82.1 | AHR act cf 89.1 | PXR act counter 13.3
COc1ccc(Br)cc1/C=C/c1ccc2cccc(O)c2n1	none
Cc1ccc(C2=NN(C(=O)CCC(=O)O)C(c3cccs3)C2)cc1 (centres undefined)	none
CCCNC(=O)C1(C)CCN(C(=O)c2cccc(C#N)c2)C1 (centres undefined)	none (no result: CTSL1 counter, HDAC3 inh, M18AAP inhibitor, AHR act)
[O-][n+]1onc2c1CCc1nnc(-c3ccccc3)cc1-2	AHR act 97 | AHR act cf 80
CCOc1ccc(OC(=O)c2cccnc2)cc1	none
Cc1ccc(-c2cn(-c3ccccc3)c(=S)[nH]2)cc1C	AHR act 80.7 | AHR act cf inactive | PXR act counter 38.2
COc1ccc(C(=O)NC(=S)NNC(=O)c2ccc(C)cc2)cc1	none (no result: M18AAP inhibitor)
CC(C)(C)OC(=O)C[C@H]1C/C=C\C[C@@H](CC(=O)NCCO)C(=O)NCCOC1=O	none (no result: CTSL1 counter, M18AAP inhibitor)
O=C(N/N=C\c1ccc(Cl)s1)C1COc2ccccc2O1 (centres undefined)	none
O=C1NC(c2ccc(Cl)cc2)Nc2ccccc21 (centres undefined)	AHR act 80.0 | AHR act cf 115.2 | PXR act counter 25.3
COc1ccc(/C=N\NC(=O)c2ccccc2OC)cc1COc1ccccc1C	AHR act 96 | AHR act cf 109 | PXR act counter 35
Nn1c(-c2ccc(F)cc2)nc2ccccc2c1=O	none
S=C(SSC(=S)N1CCOCC1)N1CCOCC1	none (no result: CTSL1 counter, GAA850 FXN act, HDAC3 inh, M18AAP inhibitor, AHR act)
COC(=O)c1ccccc1NC(=O)Cn1ccnc1	AHR act 104 | AHR act cf 84
O=C1CCCc2nc3c(cc21)C(O)Oc1c-3ccc2ccccc12 (centres undefined)	AHR act 148 | AHR act cf inactive | PXR act counter 45
Cc1noc(/C=C/c2ccccn2)c1[N+](=O)[O-]	none
Cc1cc(C)c(-c2cc(NC(=O)COC(=O)c3ccc(C#N)cc3)n(-c3ccccc3)n2)cc1C	AHR act 129 | AHR act cf 105 | PXR act counter 82
CC(=O)N(/N=C1\Sc2ccccc2C1=O)c1ccccc1C	CTSL1 counter 87.1, AHR act 90.0 | AHR act cf 75.7 | PXR act counter 18.6
C#CCOCCOCCOCCNc1nc(N2CCN(C(=O)[C@H]([C@@H](C)CC)n3cc([C@@H](N)CC(C)C)nn3)CC2)nc(N2CCN(C(=O)[C@H](Cc3cc4ccccc4[nH]3)n3cc([C@@H](N)Cc4ccc(O)cc4)nn3)CC2)n1	none (no result: GAA850 FXN act, SENP1 FRET inh)
C/C(=N\NC(=O)c1c[nH]c2ccccc12)c1ccc(C)o1	AHR act 82 | AHR act cf 119 | PXR act counter 17
Cc1cc(C)nc(SCc2nc(N)nc(-c3ccccc3O)n2)n1	AHR act 84 | AHR act cf 91 | PXR act counter 38
CCn1c(C)csc1=NC(=O)c1ccccc1O	AHR act 93 | AHR act cf 95 | PXR act counter 15
Cc1nc2ccccc2c(=O)n1/N=C/c1ccco1	none
CC(=O)C[C@H](O)CC(=O)[C@@H]1OC(=O)CCCCCCCCc2ccccc21	none (no result: CTSL1 counter, M18AAP inhibitor)
C=CCOn1c(C)c(C(C)=O)c2c3nonc3ccc21	AHR act 81 | AHR act cf 71 | PXR act counter 48
Fc1ccc(-c2nc3ccc(Br)cn3c2Cc2ccsc2)cc1	none (no result: CTSL1 counter, GAA850 FXN act, HDAC3 inh, M18AAP inhibitor, AHR act)
Cc1onc(-c2ccccc2)c1C(=O)N/N=C/c1cn(C)c2ccccc12	none
COc1cccc(/C=N/Nc2nc(-c3cccnc3)nc3ccccc23)c1	AHR act 93.0 | AHR act cf 53.8 | PXR act counter 18.1
O=C(/C(=C\c1ccccc1)c1nc2ccccc2[nH]1)c1ccc(Cl)cc1	AHR act 80 (no result: HDAC3 inh) | AHR act cf inactive | PXR act counter 117
CCc1cc(CNC(=O)C2CCC(=O)N(CCc3cccc(F)c3)C2)on1 (centres undefined)	none (no result: CTSL1 counter, HDAC3 inh, AHR act)
COc1cc(-c2cc(-c3ccc(N)cc3)[nH]c(=O)c2C#N)cc(OC)c1OC	AHR act 101 | AHR act cf 84 | PXR act counter 17
O=C(NC(=S)Nc1sc2c(c1C(=O)O)CCCC2)c1ccccc1	AHR act 81 | AHR act cf 112 | PXR act counter 16
COc1ccc(-c2csc(Nc3ccc(C)cn3)n2)cc1	none
Cc1ccc2[nH]c3c(NCCCN4CCCC4=O)ncnc3c2c1	AHR act 86 | AHR act cf 84 | PXR act counter 162
COc1cc2c(cc1NC(=O)C(Cl)Cl)-c1ccc(NC(=O)C(Cl)Cl)cc1C2	none (no result: CTSL1 counter, HDAC3 inh, M18AAP inhibitor, AHR act)
COc1ccc(N=C2S/C(=C\c3cc(C)n(C)c3C)C(=O)N2CC(C)C)cc1	none
S=C(Nc1ccccc1)c1nc2ccccc2s1	AHR act 124 | AHR act cf 142 | PXR act counter inactive
Cc1ccc(S(=O)(=O)N(C)C[C@H]2Oc3ncc(-c4ccccc4)cc3C(=O)N([C@@H](C)CO)C[C@@H]2C)cc1	none (no result: CTSL1 counter, HDAC3 inh, M18AAP inhibitor, AHR act)
CC(=O)c1ccc(NC(=O)c2ccc3snnc3c2)cc1	none
Cc1cccc(C)c1NS(=O)(=O)c1cc2c3c(c1)CCN3C(=O)CC2	none (no result: M18AAP inhibitor)
Cc1ccnc(NC(=O)c2ccc(S(=O)(=O)NCc3ccco3)cc2)c1	none (no result: M18AAP inhibitor)
NC(=O)CC(NC(=O)Cc1ccc(Cl)cc1)c1ccc(NC2CCCCCCC2)c([N+](=O)[O-])c1 (centres undefined)	none
O=C(Nc1cccnc1)C1OCCc2ccccc21 (centres undefined)	none
CC(=O)Nc1cccc(OCC(=O)Nc2ccc(F)cc2)c1	AHR act 85 | AHR act cf 76
Cc1ccccc1-c1noc(-c2cccs2)n1	HDAC3 inh inconclusive
Cc1ccc(CN=Cc2[nH]c3ccc(Br)c(Cl)c3c2O)cc1	none
CCc1nc2c(OCC(=O)C(C)(C)C)cccn2c1N(C=O)CC(=O)N(C)C	none (no result: CTSL1 counter, HDAC3 inh, M18AAP inhibitor, AHR act)
O=[N+]([O-])c1cc(/C=N\Nc2nc(-c3ccccc3)cs2)ccc1O	AHR act 118.7 | AHR act cf inactive | PXR act counter inactive
Cn1cncc1C#Cc1c(C=O)n(C)c2ccccc12	AHR act 114 (no result: CTSL1 counter, M18AAP inhibitor) | AHR act cf 109 | PXR act counter 23
